From ChEMBL document CHEMBL4396922, “Identification of new aryl hydrocarbon receptor (AhR) antagonists using a zebrafish model” (Bioorg Med Chem, 2019)
Activity calls are given as the source filed them. The calls are words filed in the database; no cut-off is given here.

Target: T1, Aryl hydrocarbon receptor (Danio rerio, UniProt Q9YGV3)
T1 sequence (Q9YGV3 whole entry): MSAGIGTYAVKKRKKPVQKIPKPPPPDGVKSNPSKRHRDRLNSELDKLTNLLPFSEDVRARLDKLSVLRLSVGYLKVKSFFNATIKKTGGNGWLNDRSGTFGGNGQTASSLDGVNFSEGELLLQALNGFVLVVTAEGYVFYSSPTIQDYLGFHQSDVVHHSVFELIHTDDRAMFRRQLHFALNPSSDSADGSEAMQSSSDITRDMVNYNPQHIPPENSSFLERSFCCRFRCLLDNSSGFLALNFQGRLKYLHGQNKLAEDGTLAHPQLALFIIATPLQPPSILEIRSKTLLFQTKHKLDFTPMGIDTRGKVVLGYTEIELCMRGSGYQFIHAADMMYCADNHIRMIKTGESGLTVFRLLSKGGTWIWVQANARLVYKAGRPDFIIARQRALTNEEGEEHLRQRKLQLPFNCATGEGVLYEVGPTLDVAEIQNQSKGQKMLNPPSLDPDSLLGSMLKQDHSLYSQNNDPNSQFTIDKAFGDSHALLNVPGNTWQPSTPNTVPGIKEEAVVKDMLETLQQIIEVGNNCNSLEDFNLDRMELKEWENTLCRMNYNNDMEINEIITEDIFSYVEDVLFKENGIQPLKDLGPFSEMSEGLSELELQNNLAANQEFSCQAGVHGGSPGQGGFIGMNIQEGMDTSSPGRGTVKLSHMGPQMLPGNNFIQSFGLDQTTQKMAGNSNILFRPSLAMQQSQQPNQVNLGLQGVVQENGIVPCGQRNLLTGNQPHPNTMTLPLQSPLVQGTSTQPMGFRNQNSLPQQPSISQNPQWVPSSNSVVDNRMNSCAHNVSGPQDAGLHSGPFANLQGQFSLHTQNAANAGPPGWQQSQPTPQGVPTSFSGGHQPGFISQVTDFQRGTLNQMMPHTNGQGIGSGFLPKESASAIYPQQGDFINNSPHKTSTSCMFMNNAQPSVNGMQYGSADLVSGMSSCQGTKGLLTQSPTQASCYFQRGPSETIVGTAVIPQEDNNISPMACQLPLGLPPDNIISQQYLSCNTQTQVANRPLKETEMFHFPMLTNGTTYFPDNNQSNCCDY
Assay: Antagonist activity at aryl hydrocarbon receptor in 30 hrs post fertilized transgenic cyp1a:EGFP zebrafish embryo assessed as receptor transcriptional activity by measuring cyp1A-mediated EGFP expression at 5 uM measured after 48 hrs by fluorescence stereomicroscopic analysis
Details: not given
Procedure, shortened: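 Screen format: 30 hpf Tg(cyp1a:nls-egfp) embryos, three per well in 200 µL E3 medium (pH 7.2) with 10 nM TCDD. Each compound was added singly at 5 µM in DMSO. Incubation 48 h, then EGFP scored by fluorescent stereomicroscopy.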

Row | SMILES | Activity
1 | COc1ccccc1-c1cc(-c2ccc(OC(C)C)cc2)ncn1 | Active
2 | COc1ccccc1-c1cc(-c2ccc(OC(C)C)cc2)no1 | Active
3 | COc1ccccc1-c1cc(-c2ccc(OC(F)(F)F)cc2)no1 | Not Active
4 | COc1ccccc1-c1cc(-c2ccc(OC(F)(F)F)cc2)[nH]n1 | Not Active
5 | COc1ccccc1-c1cc(-c2ccc(OC(C)C)cc2)[nH]n1 | Not Active

Further lines, results first:

Row | Activity | SMILES
6 | Not Active | COc1ccccc1C(=O)CC(=O)c1ccc(OCc2ccccc2)cc1
7 | Not Active | COc1ccc(C(=O)CC(=O)c2ccc(OC(F)(F)F)cc2)cc1
8 | Not Active | CC(C)Oc1ccc(C(=O)CC(=O)c2ccccc2OC(F)(F)F)cc1
9 | Not Active | COc1ccccc1C(=O)C(C)(C)C(=O)c1ccc(OC(C)C)cc1
10 | Not Active | COc1ccc(C(=O)CC(=O)c2ccccc2OC)cc1
11 | Active | COc1ccccc1C(=O)CC(=O)c1cccc(OC(F)(F)F)c1
12 | Not Active | COc1ccccc1C(=O)CC(=O)c1ccccc1
13 | Not Active | COc1cccc(OC)c1C(=O)CC(=O)c1ccc(OC(C)C)cc1
14 | Not Active | O=C(CC(=O)c1ccc(OC(F)(F)F)cc1)c1ccccc1
15 | Not Active | COc1cc(O)c(C(=O)CC(=O)c2ccc(OC(C)C)cc2)c(OC)c1
16 | Not Active | COc1ccccc1C(=O)CC(=O)c1ccc(OCC(C)C)cc1
17 | Not Active | COc1ccccc1C(=O)/C=C/c1ccc(OC(F)(F)F)cc1
18 | Active | COc1cccc(C(=O)CC(=O)c2ccc(OC(F)(F)F)cc2)c1
19 | Active | CCOc1ccc(C(=O)CC(=O)c2ccccc2OC)cc1

Target: T1, Aryl hydrocarbon receptor
Assay: Antagonist activity at zebrafish AhR2 expressed in COS7 cells transfected with ARNT-1c, Cyp1a-firefly luciferase and pRL-TK Renilla luciferase plasmids assessed as inhibition of AhR transcriptional activity administered at 5 hrs post-transfection treated with TCDD at 1 hr post-compound treatment and measured for 10 sec after a 3 sec delay at 18 hrs post-TCDD challenge by dual luciferase reporter …
Type: cell-based
Details: not given

Row | SMILES | IC50 [nM]
20 | Cc1ccccc1/N=N/c1ccc(NC(=O)c2ccnn2C)c(C)c1 | 98.1

Organism: Homo sapiens
Assay: Ex vivo expansion of human CD34-positive blood stem/progenitor cells assessed as CD34+ cell population incubated for 5 weeks supplemented with fresh medium containing human recombinant thrombopoietin, stem cell factor, FLT-3 ligand and IL-3 by flow cytometry
Type: functional
Details: not given
Procedure, shortened: (§1)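 Human cord blood CD34⁺ progenitors, 5 x 10⁴ cells in DXF expansion medium with supplement and cytokine mix (TPO, SCF, flt-3 ligand, IL-3), treated with compound at seeding. Cultured 5 weeks at 37°C, 5% CO2, density kept at 5 x 10⁵–2 x 10⁶ cells/ml. Cells stained with anti-CD34-APC plus CD45RA- or Lin-FITC and counted by flow cytometry; vehicle 0.01% DMSO.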

Row | SMILES | Activity
21 | Cc1ccccc1/N=N/c1ccc(NC(=O)c2ccnn2C)c(C)c1 | inactive
22 | CCOc1ccccc1C(=O)CC(=O)c1ccc(OC(C)C)cc1 | inactive
23 | COc1ccccc1C(=O)CC(=O)c1ccc(OC(F)(F)F)cc1 | inactive
24 | COc1ccccc1C(=O)CC(=O)c1ccc(OC(C)C)cc1 | inactive

System: not listed separately
Assay: Toxicity in 30 hrs post fertilized transgenic cyp1a:EGFP zebrafish embryo
Type: ADME, Danio rerio
Details: in vivo

Row | SMILES | Activity
25 | COc1ccccc1-c1cc(-c2ccc(OC(F)(F)F)cc2)[nH]n1 | Toxic
26 | COc1ccccc1C(=O)/C=C/c1ccc(OC(F)(F)F)cc1 | Toxic
27 | COc1ccccc1-c1cc(-c2ccc(OC(C)C)cc2)[nH]n1 | Toxic

Organism: Homo sapiens
Assay: Ex vivo expansion of human CD34-positive blood stem/progenitor cells assessed as increase in CD34+ cell population incubated for 5 weeks supplemented with fresh medium containing human recombinant thrombopoietin, stem cell factor, FLT-3 ligand and IL-3 by flow cytometry relative to control
Type: functional
Details: not given
Procedure, shortened: as §1

Row | SMILES | fold change (FC)
28 | COc1ccccc1C(=O)/C=C/c1ccc(OC(C)C)cc1 | > 4
